In brackets after ≈: the same amount, converted by molar mass.
Legend:
Plasmodium falciparum [1] = assay: Antimalarial activity against Plasmodium falciparum D6 at 80 ug/mL; format: functional, organism-based
Plasmodium falciparum [2] = assay: Antimalarial activity against Plasmodium falciparum W2 at 80 ug/mL; format: functional, organism-based
Vero = assay: Cytotoxicity against african green monkey Vero cells; format: cell-based; details: Chlorocebus sabaeus
Summary of the method: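 Cytotoxicity taken from the same HSV-1 plaque cultures: concentration causing half-maximal loss of uninfected Vero cells from the monolayer surrounding plaques.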

Human alphaherpesvirus 1 = assay: Antiviral activity against HSV1 infected african green monkey Vero cells assessed as inhibition of viral-induced cytopathic effect; format: functional; details: Human alphaherpesvirus 1, Vero; read-out: ED50 (the source's name)
Summary of the method: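 Simplified plaque reduction assay: serial dilutions of test compounds with herpes simplex type 1 virus in Vero African green monkey kidney cell cultures in 96-well trays.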

L929 [3] = assay: Toxicity against mouse L929 cells at 1 uM after 24 hrs by MTT assay relative to control; format: cell-based; details: l929, 24 h
Summary of the method: (§1)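 Host-cell toxicity for HFF and L929 cells determined by MTT cell proliferation assay; expressed as percent of control.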

Toxoplasma gondii [4] = assay: Antiparasitic activity against Toxoplasma gondii infected in HFF cells at 0.01 uM after 24 hrs by [3H]uracil incorporation assay relative to control; format: functional
Toxoplasma gondii [5] = assay: Antiparasitic activity against Toxoplasma gondii infected in mouse L929 cells at 10 uM after 48 hrs by [3H]uracil incorporation assay relative to control; format: functional
Toxoplasma gondii [6] = assay: Antiparasitic activity against Toxoplasma gondii infected in HFF cells at 0.1 uM after 48 hrs by [3H]uracil incorporation assay relative to control; format: functional
Plasmodium falciparum [7] = assay: Antimalarial activity against Plasmodium falciparum W2; format: functional, organism-based
Toxoplasma gondii [8] = assay: Antiparasitic activity against Toxoplasma gondii infected in HFF cells at 1 uM after 24 hrs by [3H]uracil incorporation assay relative to control; format: functional
[9] = Selectivity index, ratio of IC50 for african green monkey (Cercopithecus aethiops) Vero cells to IC50 for Plasmodium falciparum W2; format: toxicity, cell-based; details: read-out: Ratio IC50
Toxoplasma gondii [10] = assay: Antiparasitic activity against Toxoplasma gondii infected in mouse L929 cells at 1 uM after 48 hrs by [3H]uracil incorporation assay relative to control; format: functional
Toxoplasma gondii [11] = assay: Antiparasitic activity against Toxoplasma gondii infected in HFF cells at 10 uM after 48 hrs by [3H]uracil incorporation assay relative to control; format: functional
Toxoplasma gondii [12] = assay: Antiparasitic activity against Toxoplasma gondii infected in HFF cells at 0.1 uM after 24 hrs by [3H]uracil incorporation assay relative to control; format: functional
L929 [13] = assay: Toxicity against mouse L929 cells at 0.010 uM after 24 hrs by MTT assay relative to control; format: cell-based; details: l929, 24 h, 0.01 µM; summary of the method: as §1
L929 [14] = assay: Toxicity against mouse L929 cells at 10 uM after 24 hrs by MTT assay relative to control; format: cell-based; details: l929, 24 h; summary of the method: as §1
L929 [15] = assay: Toxicity against mouse L929 cells at 0.10 uM after 24 hrs by MTT assay relative to control; format: cell-based; details: l929, 24 h, 0.1 µM; summary of the method: as §1
HFF [16] = assay: Toxicity against HFF cells at 10 uM after 24 hrs by MTT assay relative to control; format: cell-based; details: human; summary of the method: as §1
Toxoplasma gondii [17] = assay: Antiparasitic activity against Toxoplasma gondii infected in mouse L929 cells at 0.01 uM after 24 hrs by [3H]uracil incorporation assay relative to control; format: functional
Toxoplasma gondii [18] = assay: Antiparasitic activity against Toxoplasma gondii infected in mouse L929 cells at 10 uM after 24 hrs by [3H]uracil incorporation assay relative to control; format: functional
Toxoplasma gondii [19] = assay: Antiparasitic activity against Toxoplasma gondii infected in HFF cells at 10 uM after 24 hrs by [3H]uracil incorporation assay relative to control; format: functional
Toxoplasma gondii [20] = assay: Antiparasitic activity against Toxoplasma gondii infected in HFF cells at 0.01 uM after 48 hrs by [3H]uracil incorporation assay relative to control; format: functional
L929 [21] = assay: Toxicity against mouse L929 cells at 10 uM after 48 hrs by MTT assay relative to control; format: cell-based; details: l929, 48 h; summary of the method: as §1
Toxoplasma gondii [22] = assay: Antiparasitic activity against Toxoplasma gondii infected in mouse L929 cells at 1 uM after 24 hrs by [3H]uracil incorporation assay relative to control; format: functional
HFF [23] = assay: Toxicity against HFF cells at 10 uM after 48 hrs by MTT assay relative to control; format: cell-based; details: human; summary of the method: as §1
HFF [24] = assay: Toxicity against HFF cells at 1 uM after 24 hrs by MTT assay relative to control; format: cell-based; details: human; summary of the method: as §1
HFF [25] = assay: Toxicity against HFF cells at 1 uM after 48 hrs by MTT assay relative to control; format: cell-based; details: human; summary of the method: as §1
Plasmodium falciparum [26] = assay: Antimalarial activity against Plasmodium falciparum D6; format: functional, organism-based
L929 [27] = assay: Toxicity against mouse L929 cells at 0.10 uM after 48 hrs by MTT assay relative to control; format: cell-based; details: l929, 48 h, 0.1 µM; summary of the method: as §1
HFF [28] = assay: Toxicity against HFF cells at 0.10 uM after 24 hrs by MTT assay relative to control; format: cell-based; details: human, 0.1 µM; summary of the method: as §1
L929 [29] = assay: Toxicity against mouse L929 cells at 1 uM after 48 hrs by MTT assay relative to control; format: cell-based; details: l929, 48 h; summary of the method: as §1
[30] = Selectivity index, ratio of IC50 for african green monkey (Cercopithecus aethiops) Vero cells to IC50 for Plasmodium falciparum D6; format: toxicity, cell-based; details: read-out: Ratio IC50
HFF [31] = assay: Toxicity against HFF cells at 0.010 uM after 24 hrs by MTT assay relative to control; format: cell-based; details: human, 0.01 µM; summary of the method: as §1
L929 [32] = assay: Toxicity against mouse L929 cells at 0.010 uM after 48 hrs by MTT assay relative to control; format: cell-based; details: l929, 48 h, 0.01 µM; summary of the method: as §1
Toxoplasma gondii [33] = assay: Antiparasitic activity against Toxoplasma gondii infected in mouse L929 cells at 0.01 uM after 48 hrs by [3H]uracil incorporation assay relative to control; format: functional
Toxoplasma gondii [34] = assay: Antiparasitic activity against Toxoplasma gondii infected in HFF cells at 1 uM after 48 hrs by [3H]uracil incorporation assay relative to control; format: functional
HFF [35] = assay: Toxicity against HFF cells at 0.010 uM after 48 hrs by MTT assay relative to control; format: cell-based; details: human, 0.01 µM; summary of the method: as §1
HFF [36] = assay: Toxicity against HFF cells at 0.10 uM after 48 hrs by MTT assay relative to control; format: cell-based; details: human, 0.1 µM; summary of the method: as §1
Toxoplasma gondii [37] = assay: Antiparasitic activity against Toxoplasma gondii infected in mouse L929 cells at 0.1 uM after 48 hrs by [3H]uracil incorporation assay relative to control; format: functional
Toxoplasma gondii [38] = assay: Antiparasitic activity against Toxoplasma gondii infected in mouse L929 cells at 0.1 uM after 24 hrs by [3H]uracil incorporation assay relative to control; format: functional

For `CC(=O)CCCC(C)(C)C(=O)CC/C(C)=C/CC[C@@]1(C)CC[C@H]([C@H](C)C(=O)O)OO1` [AIKUPIKOXIDE A], the IC50 (Plasmodium falciparum [1]) was “Not Active”, the IC50 (Plasmodium falciparum [2]) was “Not Active” and the IC50 (Vero) was 60 µg/mL (≈ 141 µM). For the same compound, the EC50 (Human alphaherpesvirus 1) was 30 µg/mL (≈ 70.7 µM).

In the case of `CC1=C(CC/C(C)=C/CC[C@@]2(C)CC[C@@H]([C@@H](C)C(=O)O)OO2)C(C)(C)CCC1` [MUQUBILIN], the Activity (L929 [3]) is reported as 66.3%, the Activity (Toxoplasma gondii [4]) is reported as 3.16% and the Activity (Toxoplasma gondii [5]) is reported as 100%. For the same compound, the Activity (Toxoplasma gondii [6]) was 62.88%, the IC50 (Plasmodium falciparum [7]) was > 4.76 µg/mL and the Activity (Toxoplasma gondii [8]) was 86.18%. For the same compound, the selectivity ratio [9] was > 1, the Activity (Toxoplasma gondii [10]) was 96.77% and the Activity (Toxoplasma gondii [11]) was 100%. The Activity (Toxoplasma gondii [12]) was 84%, the Activity (L929 [13]) was 0% and the IC50 (Vero) was 30 µg/mL (≈ 76.4 µM). For the same compound, the Activity (L929 [14]) was 93%, the Activity (L929 [15]) was 0% and the Activity (HFF [16]) was 85.85%. It also gave an Activity (Toxoplasma gondii [17]) of 33.85%, an Activity (Toxoplasma gondii [18]) of 87.84% and an Activity (Toxoplasma gondii [19]) of 91.72%. It also gave an Activity (Toxoplasma gondii [20]) of 0%, an Activity (L929 [21]) of 94.9% and an Activity (Toxoplasma gondii [22]) of 84.03%. It also gave an Activity (HFF [23]) of 84.73%, an Activity (HFF [24]) of 86.15% and an Activity (HFF [25]) of 85.93%. It also gave an IC50 (Plasmodium falciparum [26]) of 2.9 µg/mL (≈ 7.39 µM), an Activity (L929 [27]) of 0% and an EC50 (Human alphaherpesvirus 1) of 7.5 µg/mL (≈ 19.1 µM). The Activity (HFF [28]) was 7.15%, the Activity (L929 [29]) was 83.36% and the selectivity ratio [30] was > 1.6. The Activity (HFF [31]) was 0%, the Activity (L929 [32]) was 0% and the Activity (Toxoplasma gondii [33]) was 0%. It also gave an Activity (Toxoplasma gondii [34]) of 87.94%, an Activity (HFF [35]) of 0% and an Activity (HFF [36]) of 0.94%. It also gave an Activity (Toxoplasma gondii [37]) of 46.3% and an Activity (Toxoplasma gondii [38]) of 58.35%.

`C=C1CCC[C@H]2[C@](C)(CC[C@]3(C)CC[C@H]([C@@H](C)C(=O)O)OO3)[C@@H](C)CC[C@]12C` [SIGMOSCEPTRELLIN A] showed an IC50 (Plasmodium falciparum [7]) of 0.42 µg/mL (≈ 1.07 µM) and an IC50 (Plasmodium falciparum [26]) of 0.47 µg/mL (≈ 1.2 µM).

With `C=C1CCC[C@@H]2[C@@H](CC[C@@]3(C)CC[C@H]([C@H](C)C(=O)O)OO3)[C@H](C)CC[C@@]12C` [SIGMOSCEPTRELLIN B] the Activity (L929 [3]) was 60.48%, the Activity (Toxoplasma gondii [4]) was 0% and the Activity (Toxoplasma gondii [5]) was 100%. The Activity (Toxoplasma gondii [6]) was 98.32%, the IC50 (Plasmodium falciparum [7]) was 3.4 µg/mL (≈ 8.98 µM) and the Activity (Toxoplasma gondii [8]) was 96.49%. The selectivity ratio [9] was > 1, the Activity (Toxoplasma gondii [10]) was 98.82% and the Activity (Toxoplasma gondii [11]) was 100%. For the same compound, the Activity (Toxoplasma gondii [12]) was 84.72%, the Activity (L929 [13]) was 0% and the IC50 (Vero) was 2.5 µg/mL (≈ 6.6 µM). It also gave an Activity (L929 [14]) of 92.96%, an Activity (L929 [15]) of 0% and an Activity (HFF [16]) of 87.41%. It also gave an Activity (Toxoplasma gondii [17]) of 0%, an Activity (Toxoplasma gondii [18]) of 96.62% and an Activity (Toxoplasma gondii [19]) of 94.91%. It also gave an Activity (Toxoplasma gondii [20]) of 37.57%, an Activity (L929 [21]) of 91.05% and an Activity (Toxoplasma gondii [22]) of 91.88%. It also gave an Activity (HFF [23]) of 94.65%, an Activity (HFF [24]) of 86.81% and an Activity (HFF [25]) of 64.37%. It also gave an IC50 (Plasmodium falciparum [26]) of 1.2 µg/mL (≈ 3.17 µM), an Activity (L929 [27]) of 0% and an Activity (HFF [28]) of 0%. For the same compound, the Activity (L929 [29]) was 91.21%, the selectivity ratio [30] was > 2.7 and the Activity (HFF [31]) was 0%. For the same compound, the Activity (L929 [32]) was 0%, the Activity (Toxoplasma gondii [33]) was 24.15% and the Activity (Toxoplasma gondii [34]) was 100%. For the same compound, the Activity (HFF [35]) was 0%, the Activity (HFF [36]) was 5.56% and the Activity (Toxoplasma gondii [37]) was 35.17%. The Activity (Toxoplasma gondii [38]) was 18.61%.
